Results taken from ChEMBL document CHEMBL1126705, “16 beta-([18F]fluoro)estrogens: systematic investigation of a new series of fluorine-18-labeled estrogens as potential imaging agents for estrogen-receptor-positive breast tumors” (J Med Chem, 1993).
Blank lines part the entries; values can stand above or below the molecule they belong to.

Experiments:
[1] = target: T1, Alpha-fetoprotein (Rattus norvegicus) (UniProt P02773); experiment: Relative binding affinity for Alphafetoprotein
T1 sequence (whole entry): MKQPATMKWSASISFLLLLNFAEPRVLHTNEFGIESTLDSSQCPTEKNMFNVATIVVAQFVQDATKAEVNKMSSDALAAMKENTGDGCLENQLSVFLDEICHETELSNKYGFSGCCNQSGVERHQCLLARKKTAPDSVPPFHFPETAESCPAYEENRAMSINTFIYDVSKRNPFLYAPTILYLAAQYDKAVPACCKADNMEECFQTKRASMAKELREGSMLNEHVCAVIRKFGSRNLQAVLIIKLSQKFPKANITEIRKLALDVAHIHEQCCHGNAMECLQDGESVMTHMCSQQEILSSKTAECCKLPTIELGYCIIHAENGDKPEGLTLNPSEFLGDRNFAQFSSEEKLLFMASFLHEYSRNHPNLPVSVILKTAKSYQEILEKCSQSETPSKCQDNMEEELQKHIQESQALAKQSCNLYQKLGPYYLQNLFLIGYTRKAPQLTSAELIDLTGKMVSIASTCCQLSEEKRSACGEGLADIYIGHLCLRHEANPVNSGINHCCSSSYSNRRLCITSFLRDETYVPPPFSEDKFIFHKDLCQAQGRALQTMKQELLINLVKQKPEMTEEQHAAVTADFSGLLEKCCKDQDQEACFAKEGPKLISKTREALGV

[2] = Partition coefficient (logP); assay type: physicochemical; conditions: octanol/water
Procedure, shortened: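 Octanol/water log P estimated from log k'w measured by reversed-phase HPLC (Minick method) on a C8 silica column.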

[3] = target: T2, Sex hormone-binding globulin (Homo sapiens) (UniProt P04278); experiment: Relative binding affinity against sex steroid binding protein (SBP)
T2 sequence (whole entry): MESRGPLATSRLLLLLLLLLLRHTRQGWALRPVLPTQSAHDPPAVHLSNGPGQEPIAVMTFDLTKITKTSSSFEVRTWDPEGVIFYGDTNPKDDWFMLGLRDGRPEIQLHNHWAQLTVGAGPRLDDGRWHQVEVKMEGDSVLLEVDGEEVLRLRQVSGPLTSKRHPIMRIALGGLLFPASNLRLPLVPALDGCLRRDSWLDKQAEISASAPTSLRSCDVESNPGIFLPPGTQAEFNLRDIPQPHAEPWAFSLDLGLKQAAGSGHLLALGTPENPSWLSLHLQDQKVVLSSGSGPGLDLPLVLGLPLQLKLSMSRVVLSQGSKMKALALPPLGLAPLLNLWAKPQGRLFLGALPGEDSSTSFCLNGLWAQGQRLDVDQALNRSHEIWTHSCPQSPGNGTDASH

[4] = target: T3, Estrogen receptor (Rattus norvegicus) (UniProt P06211+Q62986)
[5] = target: T3, Estrogen receptor (Rattus norvegicus); remark: listed apart in the source
Rattus norvegicus [6] = experiment: Tested in vivo for the biodistribution in blood of female rat at 1 hour after intravenous dose of 50 microCi of drug in 10%ethanol saline; assay type: ADME, organism-based
Procedure, shortened: (§1)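 Ether-anesthetized 25-day-old female Sprague-Dawley rats (~40–53 g) got the [18F] tracer in 10% ethanol saline via femoral vein. Rats were decapitated at 1 or 3 h, and blood and organs were weighed and gamma-counted. Values are % injected dose/g as mean ± SD, n = 5 per time point.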

Rattus norvegicus [7] = experiment: Tested in vivo for the biodistribution in rat uterus/blood after 3 hours following an intravenous dose of 50 microCi of drug in 10%ethanol saline; assay type: ADME, organism-based
Procedure, shortened: (§2)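 Female Sprague-Dawley rats, 25 days old (~40–53 g), ether-anesthetized, given the 18F-labeled estrogen iv via femoral vein in 10% ethanol saline. […] Others were sacrificed by decapitation at 1 or 3 h. Blood and organs were excised, weighed and gamma counted as % injected dose/g, mean ± SD, typically n = 5 (4–6).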

Rattus norvegicus [8] = experiment: Tested in vivo for the biodistribution in rat kidney after 3 hours following an intravenous dose of 50 microCi of drug in 10%ethanol saline; assay type: ADME, organism-based; procedure, shortened: as §1
Rattus norvegicus [9] = experiment: Tested in vivo for the biodistribution in rat fat after 3 hours following an intravenous dose of 50 microCi of drug in 10%ethanol saline; assay type: ADME, organism-based, Adipose tissue; procedure, shortened: as §1
Rattus norvegicus [10] = experiment: Tested in vivo for the biodistribution in rat muscle at 1 hour after intravenous dose of 50 microCi of the drug and 15 ug of estradiol; assay type: ADME, organism-based, Muscle tissue
Procedure, shortened: (§3)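 Immature (25-day-old) female Sprague-Dawley rats, ether-anesthetized, given the fluorine-18-labeled estrogen by femoral vein injection in 10% ethanol saline. […] Other groups were killed by decapitation at 1 or 3 h. Blood and organs were weighed and gamma-counted. Data are % injected dose/g, mean ± SD, typically n = 5 per group.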

Rattus norvegicus [11] = experiment: Tested in vivo for the biodistribution in rat uterus/blood at 1 hour after intravenous dose of 50 microCi of the drug and 15 ug of estradiol; assay type: ADME, organism-based; procedure, shortened: as §2
Rattus norvegicus [12] = experiment: Tested in vivo for the biodistribution in blood of female rat after 3 hours following an intravenous dose of 50 microCi of drug in 10%ethanol saline; assay type: ADME, organism-based; procedure, shortened: as §1
Rattus norvegicus [13] = experiment: Tested in vivo for the biodistribution in rat uterus/muscle at 1 hour after intravenous dose of 50 microCi of drug in 10%ethanol saline; assay type: ADME, organism-based, Muscle tissue; procedure, shortened: as §2
Rattus norvegicus [14] = experiment: Tested in vivo for the biodistribution in rat thymus at 1 hour after intravenous dose of 50 microCi of the drug and 15 ug of estradiol; assay type: ADME, organism-based; procedure, shortened: as §3
Rattus norvegicus [15] = experiment: Tested in vivo for the biodistribution in rat uterus/blood at 1 hour after intravenous dose of 50 microCi of drug in 10%ethanol saline; assay type: ADME, organism-based; procedure, shortened: as §2
Rattus norvegicus [16] = experiment: Tested in vivo for the biodistribution in rat ovaries at 1 hour after intravenous dose of 50 microCi of the drug and 15 ug of estradiol; assay type: ADME, organism-based, Female gonad; procedure, shortened: as §3
Rattus norvegicus [17] = experiment: Tested in vivo for the biodistribution in rat uterus/muscle at 1 hour after intravenous dose of 50 microCi of the drug and 15 ug of estradiol; assay type: ADME, organism-based, Muscle tissue; procedure, shortened: as §2
Rattus norvegicus [18] = experiment: Tested in vivo for the biodistribution in rat ovaries at 1 hour after intravenous dose of 50 microCi of drug in 10%ethanol saline; assay type: ADME, organism-based, Female gonad; procedure, shortened: as §3
Rattus norvegicus [19] = experiment: Tested in vivo for the biodistribution in rat liver at 1 hour after intravenous dose of 50 microCi of the drug and 15 u g of estradiol; assay type: ADME, organism-based; procedure, shortened: as §3
Rattus norvegicus [20] = experiment: Tested in vivo for the biodistribution in rat liver after 3 hours following an intravenous dose of 50 microCi of drug in 10%ethanol saline; assay type: ADME, organism-based; procedure, shortened: as §3
Rattus norvegicus [21] = experiment: Tested in vivo for the biodistribution in rat fat at 1 hour after intravenous dose of 50 microCi of drug in 10%ethanol saline; assay type: ADME, organism-based, Adipose tissue; procedure, shortened: as §1
Rattus norvegicus [22] = experiment: Tested in vivo for the biodistribution in rat uterus at 1 hour after intravenous dose of 50 microCi of drug in 10%ethanol saline; assay type: ADME, organism-based; procedure, shortened: as §2
Rattus norvegicus [23] = experiment: Tested in vivo for the biodistribution in rat liver at 1 hour after intravenous dose of 50 microCi of drug in 10%ethanol saline; assay type: ADME, organism-based; procedure, shortened: as §3
Rattus norvegicus [24] = experiment: Tested in vivo for the biodistribution in rat kidney at 1 hour after intravenous dose of 50 microCi of the drug and 15 u g of estradiol; assay type: ADME, organism-based; procedure, shortened: as §3
Rattus norvegicus [25] = experiment: Tested in vivo for the biodistribution in rat muscle at 1 hour after intravenous dose of 50 microCi of drug in 10%ethanol saline; assay type: ADME, organism-based, Muscle tissue; procedure, shortened: as §3
Rattus norvegicus [26] = experiment: Tested in vivo for the biodistribution in rat ovaries after 3 hours following an intravenous dose of 50 microCi of drug in 10%ethanol saline; assay type: ADME, organism-based, Female gonad; procedure, shortened: as §3
Rattus norvegicus [27] = experiment: Tested in vivo for the biodistribution in rat bone at 1 hour after intravenous dose of 50 microCi of drug in 10%ethanol saline; assay type: ADME, organism-based, Bone element; procedure, shortened: as §1
Rattus norvegicus [28] = experiment: Tested in vivo for the biodistribution in blood of female rat at 1 hour after intravenous dose of 50 microCi of the drug and 15 u g of estradiol; assay type: ADME, organism-based
Rattus norvegicus [29] = experiment: Tested in vivo for the biodistribution in rat bone after 3 hours following an intravenous dose of 50 microCi of drug in 10%ethanol saline; assay type: ADME, organism-based, Bone element; procedure, shortened: as §1
Rattus norvegicus [30] = experiment: Tested in vivo for the biodistribution in rat thymus at 1 hour after intravenous dose of 50 microCi of drug in 10%ethanol saline; assay type: ADME, organism-based; procedure, shortened: as §3
Rattus norvegicus [31] = experiment: Tested in vivo for the biodistribution in rat kidney at 1 hour after intravenous dose of 50 microCi of drug in 10%ethanol saline; assay type: ADME, organism-based; procedure, shortened: as §1
Rattus norvegicus [32] = experiment: Tested in vivo for the biodistribution in rat bone at 1 hour after intravenous dose of 50 microCi of the drug and 15 ug of estradiol; assay type: ADME, organism-based, Bone element
Rattus norvegicus [33] = experiment: Tested in vivo for the biodistribution in rat thymus after 3 hours following an intravenous dose of 50 microCi of drug in 10%ethanol saline; assay type: ADME, organism-based; procedure, shortened: as §3
Rattus norvegicus [34] = experiment: Tested in vivo for the biodistribution in rat fat at 1 hour after intravenous dose of 50 microCi of the drug and 15 ug of estradiol; assay type: ADME, organism-based, Adipose tissue
Rattus norvegicus [35] = experiment: Tested in vivo for the biodistribution in rat muscle after 3 hours following an intravenous dose of 50 microCi of drug in 10%ethanol saline; assay type: ADME, organism-based, Muscle tissue; procedure, shortened: as §3
Rattus norvegicus [36] = experiment: Tested in vivo for the biodistribution in rat uterus at 1 hour after intravenous dose of 50 microCi of the drug and 15 ug of estradiol; assay type: ADME, organism-based; procedure, shortened: as §2
Rattus norvegicus [37] = experiment: Tested in vivo for the biodistribution in rat uterus/muscle after 3 hours following an intravenous dose of 50 microCi of drug in 10%ethanol saline; assay type: ADME, organism-based, Muscle tissue; procedure, shortened: as §2
Rattus norvegicus [38] = experiment: Tested in vivo for the biodistribution in rat uterus after 3 hours following an intravenous dose of 50 microCi of drug in 10%ethanol saline; assay type: ADME, organism-based; procedure, shortened: as §3

relative binding affinity (RBA) [1]: 1.21
logP [2]: 3.9
relative binding affinity (RBA) [3]: 40.8
BSI [4]: 648
NSB [5]: 2.1
SMILES: CCC1C[C@]2(C)[C@@H](O)CC[C@H]2[C@@H]2CCc3cc(O)ccc3[C@@H]12 (stereo partly specified)

relative binding affinity (RBA) [1]: 0.347
logP [2]: 4.28
relative binding affinity (RBA) [3]: 41.2
BSI [4]: 331
NSB [5]: 2.86
SMILES: C#C[C@]1(O)CC[C@H]2[C@@H]3CCc4cc(O)ccc4[C@H]3C(CC)C[C@@]21C (stereo partly specified)

Injected (Rattus norvegicus [6]): 0.284%
Injected (Rattus norvegicus [7]): 129.8%
Injected (Rattus norvegicus [8]): 0.973%
Injected (Rattus norvegicus [9]): 0.858%
Injected (Rattus norvegicus [10]): 0.525%
Injected (Rattus norvegicus [11]): 7.52%
Injected (Rattus norvegicus [12]): 0.101%
Injected (Rattus norvegicus [13]): 24.31%
Injected (Rattus norvegicus [14]): 0.44%
Injected (Rattus norvegicus [15]): 66.26%
Injected (Rattus norvegicus [16]): 1.661%
relative binding affinity (RBA) [1]: < 0.01
Injected (Rattus norvegicus [17]): 5.25%
Injected (Rattus norvegicus [18]): 5.2%
Injected (Rattus norvegicus [19]): 3.708%
Injected (Rattus norvegicus [20]): 2.129%
Injected (Rattus norvegicus [21]): 1.538%
Injected (Rattus norvegicus [22]): 18.26%
Injected (Rattus norvegicus [23]): 3.244%
Injected (Rattus norvegicus [24]): 1.038%
Injected (Rattus norvegicus [25]): 0.739%
Injected (Rattus norvegicus [26]): 3.51%
Injected (Rattus norvegicus [27]): 1.384%
Injected (Rattus norvegicus [28]): 0.38%
Injected (Rattus norvegicus [29]): 2.007%
Injected (Rattus norvegicus [30]): 0.852%
Injected (Rattus norvegicus [31]): 1.961%
Injected (Rattus norvegicus [32]): 1.477%
Injected (Rattus norvegicus [33]): 0.454%
Injected (Rattus norvegicus [34]): 0.679%
Injected (Rattus norvegicus [35]): 0.389%
logP [2]: 2.87
Injected (Rattus norvegicus [36]): 2.548%
relative binding affinity (RBA) [3]: 0.037
BSI [4]: 116
Injected (Rattus norvegicus [37]): 32.76%
NSB [5]: 0.67
Injected (Rattus norvegicus [38]): 12.99%
SMILES: C#C[C@]1(O)[C@@H](F)C[C@H]2[C@@H]3CCc4cc(O)ccc4[C@H]3[C@@H](OC)C[C@@]21C

relative binding affinity (RBA) [1]: 100
logP [2]: 3.26
relative binding affinity (RBA) [3]: 100
SMILES: C[C@]12CC[C@@H]3c4ccc(O)cc4CC[C@H]3[C@@H]1CC[C@@H]2O [ESTRADIOL]
